We go through three compounds from article PMC5903260 (British Journal of Clinical Pharmacology, 2018).

Series [1] is classed as in vivo, human. Particulars: for measured plasma concentrations of metabolites: all samples after regorafenib eye drops, below LLOQ (2 μg l^−1); for Cmax: C max. In outline: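 Plasma was sampled from predose to 7 days after a single dose, or to 14 days after the last of 14 days' dosing, with dense early time points. Parent and metabolites M-2 and M-5 were measured by validated LC-MS/MS; LLOQ was 0.1 µg l⁻¹ for parent and 2 µg l⁻¹ for metabolites. AUC over dosing intervals, AUC₀₋tlast, Cav, Cmax, Cmin, t1/2 and accumulation ratios were derived, with log-normal ANOVA for dose proportionality.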

For series [2] the following is noted: cited from earlier work.
The nature of series [3]: Safety, tolerability and functional ocular assessments in healthy volunteers. In kind it is in vivo, human. The method, boiled down: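 Randomized, double-masked, placebo-controlled ascending-dose design: four cohorts of 12 healthy men (9 active, 3 placebo). Drops of 30 mg ml⁻¹ (25 μl) were given to the left eye as 0.75 mg once, or 0.75 mg bid or tid for 14 days, or 1.5 mg tid for 3 days then both eyes to 14 days. Ocular symptoms were scored 5 min post-dose on a four-point scale. Visual acuity was tested at 4 m per ETDRS protocol.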

The nature of series [4]: Subject rating of treatment. The conditions noted are these: numerical rating scale 0 (none) to 10 (very severe); comparable with placebo. The class given is in vivo, human.
The mark [5] stands for this setting: all regorafenib cohorts pooled (n = 36).

Structures are written as SMILES. Read-outs that look alike come from different tables or passages of the source. Where only a bound is given, the exact number is not on record here.

Consider `CNC(=O)c1cc(Oc2ccc(NC(=O)Nc3ccc(Cl)c(C(F)(F)F)c3)c(F)c2)cc[n+]1[O-]` [M‐2], for which, in series [1], the “measured plasma concentrations of metabolites” value is less than 2 µg/L.
For `NC(=O)c1cc(Oc2ccc(NC(=O)Nc3ccc(Cl)c(C(F)(F)F)c3)c(F)c2)cc[n+]1[O-]` [M‐5], in series [1], the “measured plasma concentrations of metabolites” value is less than 2 µg/L.
Broadly, the Tmax is the time at which the peak concentration occurs. As a reminder, the AUC is concentration integrated over time. The low end stands for low exposure, the high end for high exposure. As usually defined, the AUC(0-t) is exposure summed from dosing to a finite time, without extrapolation to infinity. Higher therefore signals high exposure. What is called Cmax is the maximum level reached in the sampled fluid or tissue. As to `CNC(=O)c1cc(Oc2ccc(NC(=O)Nc3ccc(Cl)c(C(F)(F)F)c3)c(F)c2)ccn1` [Regorafenib], the “apparent terminal elimination t1/2 after oral administration” value in series [2] was 20 to 30 h. Moreover, the “safety and tolerability over the dose range” value in series [3] (0.75 mg single dose to 1.5 mg tid both eyes (9 mg day^−1), 30 mg ml^−1, 14 days) was “safe and well tolerated”. Besides, the “eyelid redness and oedema, conjunctival hyperaemia and oedema” value in series [3] (across all regorafenib cohorts) is “mild and comparable with the effects of placebo”. In series [3] (setting [5]), the “subjects with a burning sensation” value amounted to 25%. In series [3] (setting [5]), the “subjects with a foreign body sensation” value was 17%. Also, in series [3] (setting [5]), the “subjects with a transient reduction in visual acuity” value is 31%. Moreover, in series [3] (setting [5]), the “subjects with blurred vision after solicited questioning” value worked out at 97%. Further, in series [3] (setting [5]), the “subjects with increased lacrimation” value was 8%. In series [3] (setting [5]), this compound showed a subjects with itching of 17%. Also, the “subjects with lid oedema” value in series [3] (setting [5]) stood at 8%. In series [3] (setting [5]), the “subjects with ocular/conjunctival redness” value turned out to be 19%. Further, the “effect on electrocardiographic parameters” value in series [3] (healthy volunteers, eye drops) was “No effect”. Moreover, the “C av0–8” value worked out at 0.0377 ng/mL in series [1] (first dose, Cohort 1, 0.75 mg single dose, plasma, geometric mean/%CV (range)); 0.0352 ng/mL in series [1] (first dose, Cohort 3, 0.75 mg tid (2.25 mg day^−1), plasma, geometric mean/%CV (range)); 0.0564 ng/mL in series [1] (first dose, Cohort 4, 1.5 mg tid (9.0 mg day^−1), plasma, geometric mean/%CV (range)). The time of peak concentration (Tmax) in series [1] (human, plasma, topical, tmax,md (time to reach maximum plasma concentration following multiple drug administration), individual subjects, after the last dose) was 0 to 12 h; in series [1] (male, human, plasma, topical, 0.75 mg, t max, first dose, Cohort 1, 0.75 mg single dose, median (range)) it was 24 h; in series [1] (male, human, plasma, topical, 0.75 mg, t max, first dose, Cohort 2, 0.75 mg bid (1.5 mg day^−1), median (range)) it was 11.9 h; in series [1] (male, human, plasma, topical, 0.75 mg, t max, first dose, Cohort 3, 0.75 mg tid (2.25 mg day^−1), median (range)) it was 7.92 h; in series [1] (male, human, plasma, topical, 1.5 mg, t max, first dose, Cohort 4, 1.5 mg tid (9.0 mg day^−1), median (range)) it was 8 h. Besides, in series [1] (last dose, 0.75 mg bid (Cohort 2)), the “Cav0–12md (average concentration over the 12h dosing interval)” value is 3.39 ng/mL. Further, the “C av0–8,md” value turned out to be 4.01 ng/mL in series [1] (last dose, Cohort 3, 0.75 mg tid (2.25 mg day^−1), geometric mean/%CV (range)) and 12.2 ng/mL in series [1] (last dose, Cohort 4, 1.5 mg tid (9.0 mg day^−1), geometric mean/%CV (range)). Besides, the AUC in series [1] (male, human, plasma, topical, 0.75 mg) was found to be 40.7 ng·h/mL. For the same compound, the AUC(0-t) was determined as 0.255 ng·h/mL in series [1] (male, human, plasma, topical, 0.75 mg, AUC 0–8, first dose, Cohort 2, 0.75 mg bid (1.5 mg day^−1), geometric mean/%CV (range)); 0.282 ng·h/mL in series [1] (male, human, plasma, topical, 0.75 mg, AUC 0–8, first dose, Cohort 3, 0.75 mg tid (2.25 mg day^−1), geometric mean/%CV (range)); 39.2 ng·h/mL in series [1] (male, human, plasma, topical, 0.75 mg, AUC0–tlast, Cohort 1, 0.75 mg single dose); 0.451 ng·h/mL in series [1] (male, human, plasma, topical, 1.5 mg, AUC 0–8, first dose, Cohort 4, 1.5 mg tid (9.0 mg day^−1), geometric mean/%CV (range)). Further, the Cmax in series [1] (male, human, plasma, topical, 0.75 mg, first dose, Cohort 1, 0.75 mg single dose, geometric mean/%CV (range)) turned out to be 0.42 ng/mL; in series [1] (male, human, plasma, topical, 0.75 mg, first dose, Cohort 2, 0.75 mg bid (1.5 mg day^−1), geometric mean/%CV (range)), 0.234 ng/mL; in series [1] (male, human, plasma, topical, 0.75 mg, first dose, Cohort 3, 0.75 mg tid (2.25 mg day^−1), geometric mean/%CV (range)), 0.186 ng/mL; in series [1] (male, human, plasma, topical, 1.5 mg, first dose, Cohort 4, 1.5 mg tid (9.0 mg day^−1), geometric mean/%CV (range)) it was 0.302 ng/mL. In addition, the “day when steady state was reached” value in series [1] (multiple-dose regimens, plasma concentrations) amounted to 7 days. Also, the “pain and discomfort ratings” value in series [4] is reported as “mostly 0”.
